# Measurements reported in ChEMBL document CHEMBL2417552, “Screen of pseudopeptidic inhibitors of human sirtuins 1-3: two lead compounds with antiproliferative effects in cancer cells” (J Med Chem, 2013).
# Active and inactive are the calls of the source. The rule behind the calls is not given here.
# Experiments:
# [1] = biological target: T1, NAD-dependent protein deacetylase sirtuin-1 (Homo sapiens) (UniProt Q96EB6); experiment: Inhibition of SIRT1 in etoposide-induced human ARPE19 cells assessed as increase in p53 acetylation at Lys382 at 20 uM after 5 hrs by Western blotting analysis; type: cell-based
# T1 sequence (whole entry): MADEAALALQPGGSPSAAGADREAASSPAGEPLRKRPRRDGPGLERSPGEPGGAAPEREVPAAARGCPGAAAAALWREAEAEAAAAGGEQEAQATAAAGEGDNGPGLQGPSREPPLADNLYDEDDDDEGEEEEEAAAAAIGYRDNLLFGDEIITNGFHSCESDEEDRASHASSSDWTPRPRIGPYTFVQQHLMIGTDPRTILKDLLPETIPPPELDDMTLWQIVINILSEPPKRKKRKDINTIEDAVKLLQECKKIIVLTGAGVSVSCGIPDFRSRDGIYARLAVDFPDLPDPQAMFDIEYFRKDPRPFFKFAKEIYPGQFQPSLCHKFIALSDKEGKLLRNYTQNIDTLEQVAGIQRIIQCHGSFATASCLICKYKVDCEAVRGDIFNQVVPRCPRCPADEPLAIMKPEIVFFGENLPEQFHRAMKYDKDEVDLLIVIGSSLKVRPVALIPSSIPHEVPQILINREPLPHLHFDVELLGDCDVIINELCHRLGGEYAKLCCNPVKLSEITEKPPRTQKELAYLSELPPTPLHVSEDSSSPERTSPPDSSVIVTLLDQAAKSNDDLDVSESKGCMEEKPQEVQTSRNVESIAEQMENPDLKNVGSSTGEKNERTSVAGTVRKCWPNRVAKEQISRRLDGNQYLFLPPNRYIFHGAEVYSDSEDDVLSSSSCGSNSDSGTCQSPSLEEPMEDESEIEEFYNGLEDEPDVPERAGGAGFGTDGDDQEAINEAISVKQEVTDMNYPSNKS
# Outline: (§1)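 ARPE-19 or SH-SY5Y cells seeded 24 h ahead, then given 20 μM compound and 100 μM etoposide together for 5 h before harvest. Acetylated p53 detected by Western blot. Mean ± SEM of 2 independent experiments.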
# [2] = Cytotoxicity against human ARPE19 cells at 20 uM by LDH assay; type: cell-based; conditions: arpe-19, 20 µM
# [3] = biological target: T1, NAD-dependent protein deacetylase sirtuin-1 (Homo sapiens); experiment: Inhibition of SIRT1 in etoposide-induced human MCF7 cells assessed as increase in p53 acetylation at Lys382 at 50 uM after 5 hrs by Western blotting analysis; type: cell-based
# Outline: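 MCF-7 cells seeded 24 h ahead, then given 50 μM compound and 100 μM etoposide together for 5 h before harvest. Acetylated p53 detected by Western blot; run once per compound.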
# [4] = biological target: T2, NAD-dependent protein deacetylase sirtuin-3, mitochondrial (Homo sapiens) (UniProt Q9NTG7); conditions: at 50 µM
# T2 sequence (whole entry): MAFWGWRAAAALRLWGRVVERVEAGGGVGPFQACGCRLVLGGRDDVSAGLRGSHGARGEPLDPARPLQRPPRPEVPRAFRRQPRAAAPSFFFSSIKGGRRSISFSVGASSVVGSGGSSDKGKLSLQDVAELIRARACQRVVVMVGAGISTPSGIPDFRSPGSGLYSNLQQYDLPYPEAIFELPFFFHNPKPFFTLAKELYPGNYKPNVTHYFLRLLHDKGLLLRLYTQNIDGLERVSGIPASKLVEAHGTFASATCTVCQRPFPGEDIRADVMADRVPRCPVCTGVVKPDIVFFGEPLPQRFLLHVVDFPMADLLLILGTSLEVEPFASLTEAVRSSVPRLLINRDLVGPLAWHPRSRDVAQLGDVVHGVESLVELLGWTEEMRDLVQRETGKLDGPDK
# [5] = tested on: MCF7; experiment: Growth inhibition of human MCF7 cells up to 200 uM after 72 hrs by sulforhodamine B assay
# [6] = biological target: T3, NAD-dependent protein deacetylase sirtuin-1 (Homo sapiens, UniProt Q96EB6); experiment: Inhibition of human recombinant GST-tagged SIRT1 using KI177 as substrate preincubated for 5 mins followed by enzyme addition measured after 1 hr by fluorescence assay
# T3 sequence (Q96EB6 whole entry): T1 sequence (whole entry)
# Outline: (§2)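 Fluor de Lys deacetylation assay. […] Mix preincubated 5 min at room temperature, started with enzyme, run 1 h at 37°C. Developer with 2 mM nicotinamide then added for 45 min at 37°C before fluorescence reading.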
# [7] = tested on: MCF7; experiment: Effect on alpha-tubulin acetylation in human MCF7 cells at 50 uM after 6 to 18 hrs by Western blotting analysis; type: functional, cell-based
# Outline: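 MCF-7 cells seeded 24 h ahead, treated for 6 or 18 h, then lysed in M-PER. Lysates run on SDS-PAGE, transferred to nitrocellulose and probed with mouse monoclonal anti-acetylated α-tubulin and anti-total α-tubulin. Detection with peroxidase anti-mouse secondary and ECL Plus.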
# [8] = biological target: T4, NAD-dependent protein deacetylase sirtuin-2 (Homo sapiens) (UniProt Q8IXJ6); experiment: Inhibition of human recombinant GST-tagged SIRT2 using KI179 as substrate at 50 uM preincubated for 5 mins followed by enzyme addition measured after 1 hr by fluorescence assay relative to control
# T4 sequence (whole entry): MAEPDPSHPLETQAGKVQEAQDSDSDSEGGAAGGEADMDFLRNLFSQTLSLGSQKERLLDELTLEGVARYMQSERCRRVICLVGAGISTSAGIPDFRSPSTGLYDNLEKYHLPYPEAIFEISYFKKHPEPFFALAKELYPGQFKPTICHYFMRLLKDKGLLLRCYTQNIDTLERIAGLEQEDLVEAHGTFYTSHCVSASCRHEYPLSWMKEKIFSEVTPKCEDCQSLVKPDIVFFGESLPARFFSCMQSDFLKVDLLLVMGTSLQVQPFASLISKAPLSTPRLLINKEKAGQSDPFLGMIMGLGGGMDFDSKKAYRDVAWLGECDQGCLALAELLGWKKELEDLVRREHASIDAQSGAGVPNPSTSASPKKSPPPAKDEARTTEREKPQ
# Outline: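 Recombinant GST-SIRT2, Fluor de Lys assay in SIRT assay buffer. Acetylated peptide KI179 at 0.7 Km (Km 198 µM) and NAD+ at 0.9 Km (reported Km 547 µM). Buffer, substrate, NAD+ and compound in DMSO preincubated 5 min at room temperature. Enzyme added to start; 1 h at 37 °C. Developer with 2 mM nicotinamide added; 45 min at 37 °C; fluorescence read. Mean ± SD, ≥3 experiments.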
# [9] = Cytotoxicity against human SH-SY5Y cells at 20 uM by LDH assay; type: cell-based
# [10] = tested on: A549; experiment: Growth inhibition of human A549 cells up to 200 uM after 48 hrs by sulforhodamine B assay; type: functional, cell-based
# [11] = tested on: MCF7; experiment: Cytotoxicity against human MCF7 cells at 50 uM by LDH assay; type: functional, cell-based
# [12] = biological target: T1, NAD-dependent protein deacetylase sirtuin-1 (Homo sapiens); experiment: Inhibition of SIRT1 in etoposide-induced human SH-SY5Y cells assessed as increase in p53 acetylation at Lys382 at 20 uM after 5 hrs by Western blotting analysis; type: cell-based; outline: as §1
# [13] = biological target: T1, NAD-dependent protein deacetylase sirtuin-1 (Homo sapiens); conditions: at 50 µM
# [14] = biological target: T5, NAD-dependent protein deacetylase sirtuin-2 (Homo sapiens, UniProt Q8IXJ6); experiment: Inhibition of human recombinant GST-tagged SIRT2 using KI179 as substrate preincubated for 5 mins followed by enzyme addition measured after 1 hr by fluorescence assay; outline: as §2
# T5 sequence (Q8IXJ6 whole entry): T4 sequence (whole entry)
# [15] = biological target: T6, NAD-dependent protein deacetylase sirtuin-3, mitochondrial (Homo sapiens, UniProt Q9NTG7); experiment: Inhibition of human recombinant His-tagged SIRT3 using KI179 as substrate preincubated for 5 mins followed by enzyme addition measured after 1 hr by fluorescence assay
# T6 sequence (Q9NTG7 whole entry): T2 sequence (whole entry)
# [16] = tested on: A549; experiment: Growth inhibition of human A549 cells at >= 50 uM after 48 hrs by sulforhodamine B assay; type: functional, cell-based
# [17] = tested on: A549; experiment: Cell cycle arrest in human A549 cells assessed as accumulation at G2 phase at 100 uM after 18 hrs by propidium iodide staining-based FACS flow cytometric analysis (reference value: 19.4%); type: functional
# [18] = tested on: MCF7; experiment: Cell cycle arrest in human MCF7 cells assessed as accumulation at G1 phase at 100 uM after 18 hrs by propidium iodide staining-based FACS flow cytometric analysis (reference value: 67.6%); type: functional
# [19] = tested on: MCF7; experiment: Cell cycle arrest in human MCF7 cells assessed as accumulation at S phase at 100 uM after 18 hrs by propidium iodide staining-based FACS flow cytometric analysis (reference value: 12.6%); type: functional
# [20] = tested on: MCF7; experiment: Growth inhibition of human MCF7 cells at >= 50 uM after 72 hrs by sulforhodamine B assay
# [21] = tested on: A549; experiment: Cell cycle arrest in human A549 cells assessed as accumulation at S phase at 100 uM after 18 hrs by propidium iodide staining-based FACS flow cytometric analysis (reference value: 17.8%); type: functional
# [22] = tested on: A549; experiment: Cell cycle arrest in human A549 cells assessed as accumulation at G1 phase at 100 uM after 18 hrs by propidium iodide staining-based FACS flow cytometric analysis (reference value: 62.3%); type: functional
# [23] = tested on: MCF7; experiment: Cell cycle arrest in human MCF7 cells assessed as accumulation at G2 phase at 100 uM after 18 hrs by propidium iodide staining-based FACS flow cytometric analysis (reference value: 14.7%); type: functional
# [24] = tested on: MCF7; experiment: Cytotoxicity against human MCF7 cells assessed as cell death at 100 uM after 18 hrs by propidium iodide staining-based FACS flow cytometric analysis; type: functional
# [25] = tested on: A549; experiment: Cytotoxicity against human A549 cells assessed as cell death at 100 uM after 18 hrs by propidium iodide staining-based FACS flow cytometric analysis; type: functional
inhibition [1],inhibition [3],IC50 [6],inhibition [8],inhibition [12],inhibition [13],IC50 [14],SMILES,Activity [2],Activity [7],Activity [9],Activity [11],also measured
Active,Active,0.24 µM,96%,Active,99%,1.8 µM,CC(=S)NCCCC[C@H](NC(=O)[C@@H]1C[C@@H](O)CN1C(=O)OCc1ccccc1)C(=O)NCC(=O)c1ccccc1,Non-toxic,inactive,Non-toxic,inactive,inhibition [4]: 90%; growth inhibition (GI) [5]: inactive; growth inhibition (GI) [10]: inactive; IC50 [15]: 3.89 µM
Active,Active,5.98 µM,66%,Active,88%,25.8 µM,COc1ccc2[nH]cc(CCNC(=O)[C@H](CCCCNC(C)=S)NC(=O)OCc3ccccc3)c2c1,Non-toxic,inactive,Non-toxic,inactive,growth inhibition (GI) [16]: Active; Activity [17]: 9.9%; Activity [18]: 77.4%; Activity [19]: 5.7%; growth inhibition (GI) [20]: Active; Activity [21]: 3%; Activity [22]: 85.7%; Activity [23]: 13.2%; Activity [24]: inactive; Activity [25]: inactive
